Source: ChEMBL document CHEMBL1127344, “Tridentate ligands containing the SNS donor atom set as a novel backbone for the development of technetium brain-imaging agents” (J Med Chem, 1994)

Assays:
Mus musculus [1] = species on record: Mus musculus; experiment: Tested for biodistribution of compound at 30 min in mice brain; format: ADME, organism-based; settings: in vivo, 0.5 h
Procedure, shortened: (§1)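 Male Swiss albino mice, at least five per group, received 0.1 mL (2-3 μCi) of HPLC-purified 99mTc complex reconstituted in 50% methanol by tail vein. They were killed by cardiectomy under light ether anesthesia at set times (1-60 min pi). Organs were weighed and γ-counted against a 1% injected-dose standard to give % dose/organ. Blood and muscle were taken as 7% and 43% of body weight.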

Mus musculus [2] = species on record: Mus musculus; experiment: Tested for biodistribution of compound at 10 min in mice blood; format: ADME, organism-based; settings: in vivo; procedure, shortened: as §1
Mus musculus [3] = species on record: Mus musculus; experiment: Tested for biodistribution of compound at 1 min in mice spleen; format: ADME, organism-based; settings: in vivo; procedure, shortened: as §1
Mus musculus [4] = species on record: Mus musculus; experiment: Tested for biodistribution of compound at 1 min in mice brain; format: ADME, organism-based; settings: in vivo; procedure, shortened: as §1
Rattus norvegicus [5] = species on record: Rattus norvegicus; experiment: Tested for biodistribution of compound at 60 min in rat blood; format: ADME, organism-based; settings: in vivo, 1 h
Rattus norvegicus [6] = species on record: Rattus norvegicus; experiment: Tested for biodistribution of compound at 10 min in rat spleen; format: ADME, organism-based; settings: in vivo
Procedure, shortened: (§2)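 Wistar rats under ether anesthesia were dosed through the femoral vein with 0.1 mL of 99mTc complex (3-6 μCi) and dissected 5-60 min pi. Tissue radioactivity was γ-counted against a 1% injected-dose standard and expressed as % dose/organ. Blood and muscle were calculated from sample weight assuming 7% and 43% of body weight.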

Rattus norvegicus [7] = species on record: Rattus norvegicus; experiment: Tested for biodistribution of compound at 30 min in rat stomach; format: ADME, organism-based; settings: in vivo, 0.5 h
Rattus norvegicus [8] = species on record: Rattus norvegicus; experiment: Tested for biodistribution of compound at 60 min in rat heart; format: ADME, organism-based; settings: in vivo, 1 h
Rattus norvegicus [9] = species on record: Rattus norvegicus; experiment: Tested for biodistribution of compound at 30 min in rat heart; format: ADME, organism-based; settings: in vivo, 0.5 h; procedure, shortened: as §2
Mus musculus [10] = species on record: Mus musculus; experiment: Tested for biodistribution of compound at 1 min in mice kidney; format: ADME, organism-based; settings: in vivo; procedure, shortened: as §1
Mus musculus [11] = species on record: Mus musculus; experiment: Tested for biodistribution of compound at 5 min in mice lungs; format: ADME, organism-based, Lung; settings: in vivo
Procedure, shortened: (§3)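 Male Swiss albino mice, at least five per group, received HPLC-purified 99mTc complex by tail vein. The complex was reconstituted in 50% methanol (0.1 mL, 2-3 μCi). Mice were killed by cardiectomy under light ether at 1-60 min pi. Organs were weighed and γ-counted against a 1% injected-dose standard to give % dose/organ. Blood and muscle were taken as 7% and 43% of body weight.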

Mus musculus [12] = species on record: Mus musculus; experiment: Tested for biodistribution of compound at 60 min in mice spleen; format: ADME, organism-based; settings: in vivo, 1 h; procedure, shortened: as §3
Rattus norvegicus [13] = species on record: Rattus norvegicus; experiment: Tested for biodistribution of compound at 60 min in rat s. intestine; format: ADME, organism-based; settings: in vivo, 1 h
Rattus norvegicus [14] = species on record: Rattus norvegicus; experiment: Tested for biodistribution of compound at 5 min in rat brain; format: ADME, organism-based; settings: in vivo
Rattus norvegicus [15] = species on record: Rattus norvegicus; experiment: Tested for biodistribution of compound at 10 min in rat heart; format: ADME, organism-based; settings: in vivo; procedure, shortened: as §2
Mus musculus [16] = species on record: Mus musculus; experiment: Tested for biodistribution of compound at 30 min in mice kidney; format: ADME, organism-based; settings: in vivo, 0.5 h; procedure, shortened: as §1
Rattus norvegicus [17] = species on record: Rattus norvegicus; experiment: Tested for biodistribution of compound at 30 min in rat s. intestine; format: ADME, organism-based; settings: in vivo, 0.5 h
Rattus norvegicus [18] = species on record: Rattus norvegicus; experiment: Tested for biodistribution of compound at 60 min in rat liver; format: ADME, organism-based; settings: in vivo, 1 h
Mus musculus [19] = species on record: Mus musculus; experiment: Tested for biodistribution of compound at 1 min in mice blood; format: ADME, organism-based; settings: in vivo; procedure, shortened: as §1
Rattus norvegicus [20] = species on record: Rattus norvegicus; experiment: Tested for biodistribution of compound at 60 min in rat lungs; format: ADME, organism-based, Lung; settings: in vivo, 1 h
Mus musculus [21] = species on record: Mus musculus; experiment: Tested for biodistribution of compound at 30 min in mice intestine; format: ADME, organism-based; settings: in vivo, 0.5 h; procedure, shortened: as §1
Rattus norvegicus [22] = species on record: Rattus norvegicus; experiment: Tested for biodistribution of compound at 30 min in rat muscle; format: ADME, organism-based, Muscle tissue; settings: in vivo, 0.5 h
Mus musculus [23] = species on record: Mus musculus; experiment: Tested for biodistribution of compound at 5 min in mice kidney; format: ADME, organism-based; settings: in vivo; procedure, shortened: as §3
Rattus norvegicus [24] = species on record: Rattus norvegicus; experiment: Tested for biodistribution of compound at 30 min in rat brain; format: ADME, organism-based; settings: in vivo, 0.5 h; procedure, shortened: as §2
Rattus norvegicus [25] = species on record: Rattus norvegicus; experiment: Tested for biodistribution of compound at 60 min in rat muscle; format: ADME, organism-based, Muscle tissue; settings: in vivo, 1 h
Mus musculus [26] = species on record: Mus musculus; experiment: Tested for biodistribution of compound at 10 min in mice muscle; format: ADME, organism-based, Muscle tissue; settings: in vivo; procedure, shortened: as §1
Mus musculus [27] = species on record: Mus musculus; experiment: Tested for biodistribution of compound at 30 min in mice spleen; format: ADME, organism-based; settings: in vivo, 0.5 h; procedure, shortened: as §1
Mus musculus [28] = species on record: Mus musculus; experiment: Tested for biodistribution of compound at 1 min in mice muscle; format: ADME, organism-based, Muscle tissue; settings: in vivo; procedure, shortened: as §1
Mus musculus [29] = species on record: Mus musculus; experiment: Tested for biodistribution of compound at 30 min in mice stomach; format: ADME, organism-based; settings: in vivo, 0.5 h; procedure, shortened: as §1
Mus musculus [30] = species on record: Mus musculus; experiment: Tested for biodistribution of compound at 30 min in mice blood; format: ADME, organism-based; settings: in vivo, 0.5 h; procedure, shortened: as §1
Mus musculus [31] = species on record: Mus musculus; experiment: Tested for biodistribution of compound at 10 min in mice kidney; format: ADME, organism-based; settings: in vivo; procedure, shortened: as §1
Mus musculus [32] = species on record: Mus musculus; experiment: Tested for biodistribution of compound at 30 min in mice lungs; format: ADME, organism-based, Lung; settings: in vivo, 0.5 h; procedure, shortened: as §1
Mus musculus [33] = species on record: Mus musculus; experiment: Tested for biodistribution of compound at 5 min in mice muscle; format: ADME, organism-based, Muscle tissue; settings: in vivo; procedure, shortened: as §3
Mus musculus [34] = species on record: Mus musculus; experiment: Tested for biodistribution of compound at 10 min in mice lungs; format: ADME, organism-based, Lung; settings: in vivo; procedure, shortened: as §1
Mus musculus [35] = species on record: Mus musculus; experiment: Tested for biodistribution of compound at 10 min in mice intestine; format: ADME, organism-based; settings: in vivo; procedure, shortened: as §1
Mus musculus [36] = species on record: Mus musculus; experiment: Tested for biodistribution of compound at 60 min in mice kidney; format: ADME, organism-based; settings: in vivo, 1 h; procedure, shortened: as §3
Mus musculus [37] = species on record: Mus musculus; experiment: Tested for biodistribution of compound at 30 min in mice liver; format: ADME, organism-based; settings: in vivo, 0.5 h; procedure, shortened: as §1
Mus musculus [38] = species on record: Mus musculus; experiment: Tested for biodistribution of compound at 10 min in mice urine; format: ADME, organism-based; settings: in vivo; procedure, shortened: as §1
Mus musculus [39] = species on record: Mus musculus; experiment: Tested for biodistribution of compound at 60 min in mice heart; format: ADME, organism-based; settings: in vivo, 1 h; procedure, shortened: as §3
Rattus norvegicus [40] = species on record: Rattus norvegicus; experiment: Tested for biodistribution of compound at 30 min in rat kidney; format: ADME, organism-based; settings: in vivo, 0.5 h; procedure, shortened: as §2
Mus musculus [41] = species on record: Mus musculus; experiment: Tested for biodistribution of compound at 60 min in mice blood; format: ADME, organism-based; settings: in vivo, 1 h; procedure, shortened: as §3
Mus musculus [42] = species on record: Mus musculus; experiment: Tested for biodistribution of compound at 5 min in mice blood; format: ADME, organism-based; settings: in vivo; procedure, shortened: as §3
Rattus norvegicus [43] = species on record: Rattus norvegicus; experiment: Tested for biodistribution of compound at 5 min in rat s. intestine; format: ADME, organism-based; settings: in vivo
Mus musculus [44] = species on record: Mus musculus; experiment: Tested for biodistribution of compound at 10 min in mice heart; format: ADME, organism-based; settings: in vivo; procedure, shortened: as §1
Mus musculus [45] = species on record: Mus musculus; experiment: Tested for biodistribution of compound at 60 min in mice liver; format: ADME, organism-based; settings: in vivo, 1 h; procedure, shortened: as §3
Mus musculus [46] = species on record: Mus musculus; experiment: Tested for biodistribution of compound at 1 min in mice lungs; format: ADME, organism-based, Lung; settings: in vivo; procedure, shortened: as §1
Rattus norvegicus [47] = species on record: Rattus norvegicus; experiment: Tested for biodistribution of compound at 10 min in rat intestine; format: ADME, organism-based; settings: in vivo; procedure, shortened: as §2
Rattus norvegicus [48] = species on record: Rattus norvegicus; experiment: Tested for biodistribution of compound at 5 min in rat blood; format: ADME, organism-based; settings: in vivo

Dose/organ (Mus musculus [1]): 1.71% | Dose/organ (Mus musculus [2]): 1.53% | Dose/organ (Mus musculus [3]): 0.03% | Dose/organ (Mus musculus [4]): 3.56% | Dose/organ (Rattus norvegicus [5]): 4.8% | Dose/organ (Rattus norvegicus [6]): 0.77% | Dose/organ (Rattus norvegicus [7]): 2.19% | Dose/organ (Rattus norvegicus [8]): 0.15% | Dose/organ (Rattus norvegicus [9]): 0.17% | Dose/organ (Mus musculus [10]): 1.7% | Dose/organ (Mus musculus [11]): 15.37% | Dose/organ (Mus musculus [12]): 0.21% | Dose/organ (Rattus norvegicus [13]): 8.15% | Dose/organ (Rattus norvegicus [14]): 1.45% | Dose/organ (Rattus norvegicus [15]): 0.51% | Dose/organ (Mus musculus [16]): 2.19% | Dose/organ (Rattus norvegicus [17]): 7.55% | Dose/organ (Rattus norvegicus [18]): 35.74% | Dose/organ (Mus musculus [19]): 5.24% | Dose/organ (Rattus norvegicus [20]): 1.14% | Dose/organ (Mus musculus [21]): 18.99% | Dose/organ (Rattus norvegicus [22]): 16.52% | Dose/organ (Mus musculus [23]): 3.14% | Dose/organ (Rattus norvegicus [24]): 0.53% | Dose/organ (Rattus norvegicus [25]): 10.6% | Dose/organ (Mus musculus [26]): 16.49% | Dose/organ (Mus musculus [27]): 0.38% | Dose/organ (Mus musculus [28]): 17.26% | Dose/organ (Mus musculus [29]): 1.24% | Dose/organ (Mus musculus [30]): 1.29% | Dose/organ (Mus musculus [31]): 3.18% | Dose/organ (Mus musculus [32]): 3.09% | Dose/organ (Mus musculus [33]): 24.17% | Dose/organ (Mus musculus [34]): 9.78% | Dose/organ (Mus musculus [35]): 9.61% | Dose/organ (Mus musculus [36]): 1.59% | Dose/organ (Mus musculus [37]): 25.58% | Dose/organ (Mus musculus [38]): 1.1% | Dose/organ (Mus musculus [39]): 0.12% | Dose/organ (Rattus norvegicus [40]): 6.33% | Dose/organ (Mus musculus [41]): 1.21% | Dose/organ (Mus musculus [42]): 2.02% | Dose/organ (Rattus norvegicus [43]): 5.96% | Dose/organ (Mus musculus [44]): 0.46% | Dose/organ (Mus musculus [45]): 35.12% | Dose/organ (Mus musculus [46]): 27.19% | Dose/organ (Rattus norvegicus [47]): 2.7% | Dose/organ (Rattus norvegicus [48]): 18.89%
Substance: [4-methoxythio)phenolato][N,N-bis(2-mercaptoethyl)-N',N'-diethylethylenediamine] oxotechnetium
